# In ChEMBL document CHEMBL1800056, “Discovery of 2-(6-{[(6-fluoroquinolin-2-yl)methyl]amino}bicyclo[3.1.0]hex-3-yl)-N-hydroxypyrimidine-5-carboxamide (CHR-3996), a class I selective orally active histone deacetylase inhibitor” (J Med Chem, 2010):
# Experiments:
# [1] = Half life in rat at 10 mg/kg, po; format: ADME, organism-based; set-up: dose 10 mg/kg, route oral; conditions: in vivo
# How it was run: (§1)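 Rat single dose, iv 1 mg/kg or po 10 mg/kg, both in 1% DMSO-HPβC (11.25% w/v). AUC0-t in ng h/mL, clearance in (mL/min)/kg, t1/2 in h, F in %.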
# HCT-116 = assay: Ratio of GI50 for SAHA to compound for human HCT116 cells after 72 hrs by WST-1 assay; format: functional
# How it was run: (§2)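 Cells seeded at (1-5) × 10³/well in serum-containing medium and grown 24 h at 37 °C, 5% CO₂. They were then exposed for 72 h to HDAC inhibitor (0.6-10000 nM), with SAHA run alongside in the same panel. WST-1 was added for the final 4 h and read at 450 nm (650 nm reference). GI50 taken as 50% inhibition of the vehicle response, n = 6.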
# [2] = Half life in dog at 10 mg/kg, po; format: ADME, organism-based, Canis lupus familiaris; set-up: dose 10 mg/kg, route oral; conditions: in vivo
# How it was run: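 Dog single dose: iv 1 mg/kg in 5% DMSO-HPβC (11.25% w/v); po 10 mg/kg in 5% DMSO-saline. AUC0-t in ng h/mL, clearance in (mL/min)/kg, t1/2 in h, F in %.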
# HepG2 = assay: Ratio of GI50 for SAHA to compound for human HepG2 cells after 72 hrs by WST-1 assay; format: functional; how it was run: as §2
# PC-3 = assay: Ratio of GI50 for SAHA to compound for human PC3 cells after 72 hrs by WST-1 assay; format: functional; how it was run: as §2
# Rattus norvegicus = assay: Oral bioavailability in rat at 10 mg/kg; format: ADME, organism-based; conditions: in vivo; how it was run: as §1
# [3] = Clearance in rat at 1 mg/kg, iv; format: ADME, organism-based; set-up: dose 1 mg/kg, route intravenous; conditions: in vivo; how it was run: as §1
# A549 = assay: Ratio of GI50 for SAHA to compound for human A549 cells after 72 hrs by WST-1 assay; format: functional; how it was run: as §2
# [4] = Drug level in tumor of BALB/c mouse at 75 mg/kg, po administered daily for 14 days; format: ADME, organism-based, Neoplasm; set-up: dose 75 mg/kg, route oral; conditions: read-out: Drug uptake
# How it was run: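 HCT116 xenografts in female nude BALB/c mice, run at EpiStem. Oral daily dosing for 14 days in 5% DMSO-saline at 50 or 75 mg/kg. Tumor volume measured relative to start; drug concentrations in tumor and plasma measured.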
half-life [1] [h],half-life [2] [h],F (Rattus norvegicus) [%],clearance [3] [mL/min/kg],concentration at 336 h [4] [ng/mL],SMILES,RatioGI50 (HCT-116),RatioGI50 (HepG2),RatioGI50 (PC-3),RatioGI50 (A549)
5.2,0.9,27,134,,O=C(NO)c1cnc(N2C[C@@H]3[C@H](C2)[C@H]3NCc2ccc3cc(F)ccc3n2)nc1 [NANATINOSTAT],10.3,20,12.5,22.8
,,,,28,O=C(NO)c1cnc(N2C[C@@H]3[C@H](C2)[C@H]3NCc2ccc(Cl)cc2)nc1,,,,
